Data on one molecule can be found in ChEMBL document CHEMBL1153564 (Antimicrob Agents Chemother, 2008).

Converted amounts (≈) assume the structure as drawn. The source made the active and inactive calls. No cut-off for these calls is given here. Starred links: 1 amine or outer side, 2 acyl side, 3 side chain; linkers in the order of their positions; H or OH if unused. Positions of bridges follow the written chain, without caps; N, C: chain ends. Non-standard residues stand in square brackets, D forms with d. Residues, ends and D or L forms follow the SMILES beside them. *: point of attachment. pTerphenylCO(4''-OnC5H11) = CCCCCOc1ccc(-c2ccc(-c3ccc(C(=O)*)cc3)cc2)cc1; Orn(4R-OH,5R-OH) = O=C([C@H](C[C@@H](O)[C@@H](O)N[*:3])N[*:1])[*:2]; hTyr(3S-OH,4S-OH) = N[C@H](C(=O)O)[C@H](O)[C@@H](O)c1ccc(O)cc1; Pro(3S-OH,4S-Me) = C[C@H]1CN[C@H](C(=O)O)[C@H]1O; Hyp = O=C(O)[C@@H]1C[C@@H](O)CN1

Series [1] deals with Candida albicans. As to the kind of experiment: Antifungal activity against Candida albicans 98-17 infected in neutropenic ICR/Swiss mouse candidiasis model assessed as dose required to maintain […] of 3.81 +/- 0.33 log10CFU per kidney administered intraperitoneally every 24 hrs up to 4 days measured per 24 hrs. In kind it is functional. In a few lines:
(§1)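 Neutropenic mice (cyclophosphamide sc on days −4, −1 and +2) were infected iv 2 h before therapy. Five total doses from 0.078 to 20 mg/kg/24 h were given ip q24h for 4 days, three mice per regimen. Kidney CFU were measured at the end of therapy. Static and 1-log-kill doses were derived from a Hill sigmoid dose-effect fit.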

For series [2], the system named is Candida albicans. The series is described as follows: Antifungal activity against Candida albicans K-1 assessed as complete growth inhibition after 24 hrs by CLSI end point method. In kind it is functional. The following applies: K-1, 24 h. An outline of the steps:
(§2)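 CLSI M27-A2 broth dilution. Two end points read against the drug-free control well: partial inhibition (CLSI end point) and complete inhibition. Run in duplicate on four separate occasions; value is the mean. Drug stock in DMSO, diluted in 0.9% NaCl.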

The test system of series [3] is Nakaseomyces glabratus. As to the kind of experiment: Antifungal activity against Candida glabrata 5376 infected in neutropenic ICR/Swiss mouse candidiasis model assessed as prolongation of fungal growth suppression at 1.25 mg/kg, ip administered 2 hrs postinfection as single dose by time-kill assay. The class given is functional. The following applies: route intraperitoneal. In a few lines:
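Single ip dose of 1.25, 5 or 20 mg/kg given 2 h after iv infection of neutropenic mice. Groups of 3 treated and 3 control mice sampled at 1–24 h intervals over 96 h. Kidney homogenates plated on SDA, 24 h at 35°C. PAFE = time for treated burden to rise 1 log10 CFU/kidney after serum level fell below MIC, minus the same time in controls.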

For series [4], the system named is Candida albicans. As to the kind of experiment: Antifungal activity against Candida albicans 98-210 infected in neutropenic ICR/Swiss mouse candidiasis model assessed as dose required to maintain […] of 3.81 +/- 0.33 log10CFU per kidney administered intraperitoneally every 24 hrs up to 4 days measured per 24 hrs. In kind it is functional. An outline of the steps: as §1

Series [5] concerns Nakaseomyces glabratus. The series is described as follows: Antifungal activity against Candida glabrata 5376 infected in neutropenic ICR/Swiss mouse candidiasis model assessed as reduction of […] in kidney at 5 mg/kg, ip administered 2 hrs postinfection as single dose measured after 96 hrs post dosing by time-kill assay. The class given is functional, organism-based. Set-up: dose 5 mg/kg. In a few lines:
(§3)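 Neutropenic mice were infected i.v. and 2 h later given a single i.p. dose (1.25, 5 or 20 mg/kg). Groups of three treated and three control mice were killed at intervals over 96 h, and kidney CFU were counted on SDA (limit 100 CFU/ml). The post-antifungal effect is t − c: the time for a 1 log10 CFU/kidney increase once serum levels fall below the MIC in treated mice, minus the same time in controls.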

In series [6] the test system is Candida tropicalis. The series is described as follows: Antifungal activity against Candida tropicalis 98-234 infected in neutropenic ICR/Swiss mouse candidiasis model assessed as dose required to maintain […] of 3.81 +/- 0.33 log10CFU per kidney administered intraperitoneally every 24 hrs up to 4 days measured per 24 hrs. In kind it is functional.
Series [7] concerns Candida albicans. As to the kind of experiment: Antifungal activity against Candida albicans K-1 infected in neutropenic ICR/Swiss mouse candidiasis model assessed as dose required for 1-log10 reduction in […] per kidney administered intraperitoneally every 16 hrs up to 4 days measured per 96 hrs. The class given is functional. In a few lines:
(§4)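 Neutropenic mice were infected iv with C. albicans K-1 2 h before therapy. Total doses of 1.25, 5, 20, 80 and 320 mg/kg/96 h were split into 1, 2, 4 or 6 ip doses (q96h, q48h, q24h, q16h), three mice per regimen. Effect is the log10 CFU/kidney relative to untreated controls at 96 h. Static and 1-log doses were taken from a Hill model fit.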

In series [8] the test system is Nakaseomyces glabratus. As to the kind of experiment: Antifungal activity against Candida glabrata 5376 infected in neutropenic ICR/Swiss mouse candidiasis model assessed as dose required for 1-log10 reduction in […] per kidney administered intraperitoneally every 16 hrs up to 4 days measured per 96 hrs. The class given is functional. An outline of the steps:
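Neutropenic ICR/Swiss mice infected i.v. with the strain; therapy began 2 h later. Total doses of 1.25–320 mg/kg/96 h were given i.p. as 1, 2, 4 or 6 doses (q96h, q48h, q24h, q16h), three mice per regimen. Kidney CFU were counted after 4 days. Effect is the change from untreated controls at the end of therapy.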

A short description of series [9]: Cmax in human at 100 mg/day. The class given is ADME, organism-based. More on the design: dose 100 mg/day. The following applies: in vivo.
The test system of series [10] is Nakaseomyces glabratus. The series is described as follows: Antifungal activity against Candida glabrata 5376 infected in neutropenic ICR/Swiss mouse candidiasis model assessed as reduction of […] in kidney at 20 mg/kg, ip administered 2 hrs postinfection as single dose measured after 96 hrs post dosing by time-kill assay. The class given is functional, organism-based. Set-up: dose 20 mg/kg. An outline of the steps:
as §3

For series [11], the system named is Nakaseomyces glabratus. The series is described as follows: Antifungal activity against Candida glabrata 33609 infected in neutropenic ICR/Swiss mouse candidiasis model assessed as dose required for 1-log10 reduction in […] per kidney administered intraperitoneally every 24 hrs up to 4 days measured per 24 hrs. The class given is functional. In a few lines:
as §1

Series [12] concerns Candida albicans. The series is described as follows: Antifungal activity against Candida albicans 98-210 assessed as complete growth inhibition after 24 hrs by CLSI end point method. The class given is functional. The following applies: 98-210, 24 h. An outline of the steps: as §2
Series [13] relates to Candida tropicalis. As to the kind of experiment: Antifungal activity against Candida tropicalis 98-234 assessed as partial growth inhibition after 24 hrs by CLSI end point method. The following applies: 98-234, 24 h. In kind it is functional.
A further series deals with Serum. As to the kind of experiment: Fraction unbound in Candida glabrata 5376-infected neutropenic ICR/Swiss mouse serum at 5 mg/kg, ip administered 2 hrs postinfection as single dose. The following applies: in vivo. In kind it is ADME, organism-based. Set-up: dose 5 mg/kg, route intraperitoneal.
Series [14] concerns Nakaseomyces glabratus. As to the kind of experiment: Antifungal activity against Candida glabrata 5592 assessed as complete growth inhibition after 24 hrs by CLSI end point method. The following applies: Nakaseomyces glabratus, 5592, 24 h. The class given is functional. An outline of the steps: (§5)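 Two end points were read against the drug-free control well: partial growth inhibition (the CLSI end point) and complete inhibition. Run in duplicate on four separate occasions; the value is the mean. Drug stock was made in DMSO and diluted in 0.9% NaCl.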

Series [15] deals with Nakaseomyces glabratus. As to the kind of experiment: Antifungal activity against Candida glabrata 32930 assessed as partial growth inhibition after 24 hrs by CLSI end point method. In kind it is functional. The following applies: Nakaseomyces glabratus, 32930, 24 h. An outline of the steps:
as §2

Series [16] is described as follows: AUC (0 to infinity) in serum of neutropenic ICR/Swiss mouse candidiasis model at 20 mg/kg, ip by reverse-phase high-pressure liquid chromatography. In kind it is ADME, organism-based. Set-up: time infinity, dose 20 mg/kg, route intraperitoneal. An outline of the steps: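 Single ip dose in 0.2 ml to infected neutropenic mice. Serum from groups of three isoflurane-anaesthetised mice at 1, 4, 8, 12, 24 and 48 h, stored −80°C. Drug measured by reverse-phase HPLC with fluorescence detection against loratadine internal standard (calibration 10–50,000 ng/ml). Noncompartmental analysis; AUC by trapezoidal rule.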

Series [17] concerns Candida albicans. As to the kind of experiment: Antifungal activity against Candida albicans K-1 infected in neutropenic ICR/Swiss mouse candidiasis model assessed as dose required for 1-log10 reduction in […] per kidney administered intraperitoneally once every 96 hrs measured per 96 hrs. In kind it is functional. In a few lines:
as §4

In series [18] the test system is Candida albicans. The series is described as follows: Antifungal activity against Candida albicans K-1 infected in neutropenic ICR/Swiss mouse candidiasis model assessed as reduction of […] in kidney at 20 mg/kg, ip administered 2 hrs postinfection as single dose measured after 96 hrs post dosing by time-kill assay. In kind it is functional, organism-based. Set-up: dose 20 mg/kg. In a few lines:
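Single ip dose (20, 5 or 1.25 mg/kg) given 2 h after iv infection of neutropenic mice with K-1. Three treated and three control mice were sampled at intervals over 96 h for kidney CFU. PAFE is the time for treated burden to rise 1 log10 after serum levels fall below MIC, minus the same time in controls. Free drug was taken as 1%.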

Series [19] has as its system Nakaseomyces glabratus. The series is described as follows: Antifungal activity against Candida glabrata 35315 assessed as partial growth inhibition after 24 hrs by CLSI end point method. The class given is functional. The following applies: Nakaseomyces glabratus, 35315, 24 h. In a few lines:
as §5

Regarding `CCCCCOc1ccc(-c2ccc(-c3ccc(C(=O)N[C@H]4C[C@@H](O)[C@@H](O)NC(=O)[C@@H]5[C@@H](O)[C@@H](C)CN5C(=O)[C@H]([C@@H](C)O)NC(=O)[C@H]([C@H](O)[C@@H](O)c5ccc(O)cc5)NC(=O)[C@@H]5C[C@@H](O)CN5C(=O)[C@H]([C@@H](C)O)NC4=O)cc3)cc2)cc1` [ANIDULAFUNGIN] ({pTerphenylCO(4''-OnC5H11)}-[Orn(4R-OH,5R-OH)]T[Hyp][hTyr(3S-OH,4S-OH)]T[Pro(3S-OH,4S-Me)]; lactam 1-C), the Activity in the series with Candida albicans [1] was 1.15 mg/kg; in the series with Nakaseomyces glabratus [3] it was 19 h; with Candida albicans [4], 3.37 mg/kg; in the series with Candida tropicalis [6] it was 3.81 mg/kg; with Candida albicans [7] it was 38.3 mg/kg; with Nakaseomyces glabratus [8], 56.7 mg/kg. The values for the Activity in the series on Nakaseomyces glabratus [11] and in the series with Candida albicans [17] were 4.21 mg/kg and 4.97 mg/kg, respectively. Further, the MIC amounted to 0.12 µg/mL (≈ 0.105 µM) in the series with Candida albicans [2]; 0.06 µg/mL (≈ 0.0526 µM) in the series with Candida albicans [12]; 0.015 µg/mL (≈ 0.0132 µM) with Candida tropicalis [13]; 0.12 µg/mL (≈ 0.105 µM) with Nakaseomyces glabratus [14]; 0.06 µg/mL (≈ 0.0526 µM) in the series on Nakaseomyces glabratus [15]; 0.25 µg/mL (≈ 0.219 µM) in the series on Nakaseomyces glabratus [19]. The outcome with Nakaseomyces glabratus [5], in the series with Nakaseomyces glabratus [10] and in the series on Candida albicans [18] was Active. In addition, the Cmax in series [9] came out at 11000 ng/mL. The molecule also displayed a Fu in the series with Serum of 1%. In addition, in [16], the AUC(0-inf) stood at 382 µg·h/mL.

By MIC is commonly meant the lowest concentration found to suppress growth. Broadly, the Cmax is the maximum level reached in the sampled fluid or tissue. The term AUC(0-inf) denotes total exposure, with the tail of the curve extrapolated. A lower AUC(0-inf) goes with less exposure.
